{
  "source": "paper PMC6146057",
  "about": "(ACS chemical neuroscience, 2018)",
  "key": {"mice": {"system": "mice", "assay": "Modified Irwin Toxicology Battery in mice", "format": "in vivo, mouse", "conditions": "100 mg/kg i.p."}, "rat M1": {"biological_target": "T1, rat M1 (Rattus norvegicus, UniProt P08482)", "T1 sequence (P08482 1-460)": "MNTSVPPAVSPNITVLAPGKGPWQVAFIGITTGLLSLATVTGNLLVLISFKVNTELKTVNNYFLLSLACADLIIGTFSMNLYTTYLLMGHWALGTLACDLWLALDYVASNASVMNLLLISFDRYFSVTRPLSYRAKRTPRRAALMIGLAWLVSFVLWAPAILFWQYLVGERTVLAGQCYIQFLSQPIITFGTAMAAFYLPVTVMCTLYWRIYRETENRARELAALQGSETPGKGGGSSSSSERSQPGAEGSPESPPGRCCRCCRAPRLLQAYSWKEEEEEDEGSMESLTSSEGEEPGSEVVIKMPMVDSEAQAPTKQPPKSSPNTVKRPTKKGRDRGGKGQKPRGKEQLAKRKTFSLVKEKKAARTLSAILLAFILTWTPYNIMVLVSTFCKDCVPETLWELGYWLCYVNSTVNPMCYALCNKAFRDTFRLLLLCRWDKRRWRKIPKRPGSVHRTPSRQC", "assay": "[3H]-NMS competition radioligand binding", "conditions": "up to 30 μM, rat M1-CHO membranes", "procedure,_shortened": "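Rat M1-CHO membranes (10 μg) were incubated with test compound (11-point 1:3 series, top final 30 μM) and 0.088 nM [3H]-NMS (Kd). Binding buffer was 20 mM HEPES, 10 mM MgCl2 and 100 mM NaCl, pH 7.4, for 1 h at room temperature with shaking. Nonspecific binding was defined with 10 μM atropine. Samples were filtered, washed three times with ice-cold Tris buffer and counted by scintillation.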"}, "[1]": {"system": "layer V medial prefrontal cortex fEPSPs", "assay": "Extracellular field electrophysiology in layer V prelimbic mPFC slices", "design": "species or system mouse", "procedure,_shortened": "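Coronal prelimbic slices (400 μm) recovered in NMDG-HEPES solution (pH 7.3) for 8–10 min at 32 °C, then were perfused with ACSF at 2 mL/min and 30–32 °C. Layer V fEPSPs were evoked from layers II–III (200 μs, 0.05 Hz) or optically in ChR2-injected mice. Compound alone was bath-applied for 20 min. Alternatively, 10 μM compound was applied for 10 min, then with 3 μM OxoM for 10 min. Slope was measured 46–50 min after washout.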"}},
  "note": "“Also recorded” adds a separate entry of the source.",
  "data": [
    {"smiles": "O=C(N[C@H]1CCCC[C@@H]1O)[C@H]1CN(Cc2ccc(-n3cccn3)cc2)c2ccccc2O1", "note": "[VU0486846, (2R)-N-[(1S,2S)-2-Hydroxycyclohexyl]-4-[(4-pyrazol-1-ylphenyl)-methyl]-2,3-dihydro-1,4-benzoxazine-2-carboxamide]", "values": [
      {"measurement": "free brain levels", "setting": "mice", "value": 342, "unit": "nM"},
      {"measurement": "free plasma levels", "setting": "mice", "value": 2000, "unit": "nM"},
      {"measurement": "total brain levels", "setting": "mice", "value": 12.2, "unit": "µM"},
      {"measurement": "total plasma levels", "setting": "mice", "value": 18.2, "unit": "µM"},
      {"measurement": "Cholinergic side effects or adverse effects", "setting": "mice; 3 h evaluation period", "value": "did not produce any cholinergic side effects or pronounced adverse effects"},
      {"measurement": "Inhibition of orthosteric [3H]-NMS binding", "setting": "rat M1", "value": "no displacement of [^3H]-NMS binding; also recorded: does not substantially inhibit binding"},
      {"measurement": "Magnitude of LTD, PAM + CCh vs CCh alone", "setting": "[1]; 3 μM VU0486846 + 10 μM CCh, electrically evoked, p < 0.05", "value": "significant increase in the magnitude of LTD"},
      {"measurement": "Change in fEPSP slope, compound alone (agonist activity in PFC)", "setting": "[1]; 3 μM bath application 20 min, electrically evoked layer V fEPSPs", "value": "no significant change"},
      {"measurement": "Magnitude of LTD, PAM + OxoM vs OxoM alone", "setting": "[1]; 10 μM VU0486846 + 3 μM OxoM, optically evoked, p < 0.05", "value": "significantly enhanced"}
    ]}
  ]
}
